The values that follow come from ChEMBL document CHEMBL3877244, “Synthesis and biological evaluation of new aryl-alkyl(alkenyl)-4-benzylpiperidines, novel Sigma Receptor (SR) modulators, as potential anticancer-agents” (Eur J Med Chem, 2016).

Assay [1] addresses Sigma non-opioid intracellular receptor 1 (Cavia porcellus, UniProt Q60492). The assay can be described thus: Displacement of [3H]-pentazocine from sigma 1 receptor in guinea pig brain cortical membrane after 120 mins by scintillation counting analysis. The class given is cell membranes. In outline:
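Nonspecific binding defined with unlabeled (+)-pentazocine. Filtration, then scintillation counting. IC50 by nonlinear regression, converted to Ki by Cheng–Prusoff.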

The nature of assay [2]: Displacement of [3H]-DTG from sigma 2 receptor in rat liver after 120 mins by scintillation counting analysis. In outline: (§1)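 Rat liver homogenate (150 µg) incubated 120 min at room temperature with 3 nM [³H]-DTG in 50 mM Tris-HCl pH 8.0. (+)-Pentazocine 100 nM masked S1R; haloperidol 10 µM defined nonspecific binding. Ki by Cheng–Prusoff from IC50.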
A short description of assay [3]: Cytotoxicity against human Paca3 cells assessed as decrease in cell viability using complete medium after 24 hrs by MTS assay. In kind it is functional, cell-based. The note with it: Paca3, 24 h. In outline: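 Cells in exponential growth, 3×10^3 per well, in medium with 10% FCS. Capan-2, PaCa3, MDA-MB 231, SUM 159 and PC3 were grown in DMEM/Ham's F12 with glutamine 2 mM and insulin 10 µg/ml. U87 was grown in EMEM and LNCaP in RPMI, each with glutamine. Compound 0.1–100 µM, continuous exposure (24 h; 48 h for the 48 h lines). MTS, OD 490 nm. IC50 read graphically. Three independent experiments in octuplicate.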
(Tetrazolium assays rely on reduction of a dye to a coloured formazan, in cell work by metabolically active cells.)

Assay [4] is described as follows: Cytotoxicity against human Paca3 cells assessed as decrease in cell viability under starvation condition after 24 hrs by MTS assay. In kind it is functional, cell-based. The note with it: Paca3, 24 h. In outline: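 Cells starved 24 h in low-glucose medium without FCS, then treated 24 h with compound in serum-free conditions. MTS read-out, OD 490 nm, expressed as percent of untreated control. IC50 read graphically from the dose-response plot. Three independent experiments in octuplicate.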

A short description of assay [5]: Displacement of [3H]DTG from sigma 2 receptor in rat brain homogenates without cerebellum. The class given is tissue-based. (In general: Loss of bound radioactivity is the signal in a displacement assay; it reports binding, not function.)
The nature of assay [6]: Displacement of [3H]-DTG from sigma 2 receptor in Sprague-Dawley rat liver membranes after 120 mins by scintillation counting analysis. In kind it is cell membranes, Membrane. The gist of the method: as §1
Assay [7] has as its target Sigma non-opioid intracellular receptor 1 (Homo sapiens, UniProt Q99720). Description: Binding affinity to sigma 1 receptor (unknown origin).
Assay [8] in a line: Binding affinity to sigma 2 receptor (unknown origin). In outline:
(§2)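 Rat liver homogenate (150 µg) was incubated 120 min at room temperature with 3 nM [3H]-DTG in 50 mM Tris-HCl pH 8.0, with test compound at 10^-10 to 10^-5 M (final). 100 nM (+)-pentazocine masked S1R and 10 µM haloperidol defined nonspecific binding. Filtration and scintillation counting were used. Ki came from regression IC50 via Cheng-Prusoff.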

Assay [9] is described as follows: Antiproliferative activity against human BxPC3 cells after 24 hrs. The class given is functional, cell-based. The note with it: BXPC-3, 24 h.
Assay [10] can be described thus: Antiproliferative activity against human AsPC1 cells after 24 hrs. The class given is functional, cell-based. The note with it: ASPC1, 24 h.
Assay [11] is described as follows: Antiproliferative activity against human CFPAC cells after 24 hrs. In kind it is functional, cell-based.
The nature of assay [12]: Antiproliferative activity against human PANC1 cells after 24 hrs. In kind it is functional, cell-based. The note with it: PANC-1, 24 h.
Assay [13] is described as follows: Antiproliferative activity against human MIAPaCa2 cells after 24 hrs. In kind it is functional, cell-based. The note with it: MIA PaCa-2, 24 h.
The nature of assay [14]: Antiproliferative activity against mouse Panc02 cells after 24 hrs. The note with it: Panc02, 24 h. The class given is functional, cell-based.
Assay [15] can be described thus: Displacement of [3H]-DTG from sigma 2 receptor in rat liver membranes after 120 mins by scintillation counting analysis. In kind it is cell membranes, Membrane. The gist of the method: as §2

SMILES strings stand for the structures.

Chain of Sigma non-opioid intracellular receptor 1 (Cavia porcellus, UniProt Q60492) (Q60492 whole entry): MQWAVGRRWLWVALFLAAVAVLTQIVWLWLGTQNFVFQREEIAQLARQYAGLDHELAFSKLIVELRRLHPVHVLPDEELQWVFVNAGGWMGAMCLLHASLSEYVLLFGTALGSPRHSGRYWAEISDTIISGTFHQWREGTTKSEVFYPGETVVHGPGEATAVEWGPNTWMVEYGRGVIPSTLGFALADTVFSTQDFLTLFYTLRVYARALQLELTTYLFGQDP
Chain of Sigma non-opioid intracellular receptor 1 (Homo sapiens, UniProt Q99720) (Q99720 whole entry): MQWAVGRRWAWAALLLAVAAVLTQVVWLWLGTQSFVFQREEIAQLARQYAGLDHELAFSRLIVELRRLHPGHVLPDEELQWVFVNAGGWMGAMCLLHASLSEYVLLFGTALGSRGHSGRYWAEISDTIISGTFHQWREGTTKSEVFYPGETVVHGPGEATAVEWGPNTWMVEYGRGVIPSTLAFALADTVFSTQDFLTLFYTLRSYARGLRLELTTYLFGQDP

Regarding `CC(CCN1CCC(Cc2ccccc2)CC1)c1ccc2ccccc2c1` (single isomer, unassigned; (+)), the Ki (usually the dissociation constant of the complex between target and ligand, obtained from inhibition or displacement) in assay [1] worked out at 0.006 µM; in assay [2] it was 0.026 µM.

Take `Fc1ccc(-n2cc(CCCCN3CCC4(CC3)OCc3ccccc34)c3ccccc32)cc1` [SIRAMESINE]: the IC50 – broadly, the point on the concentration scale where inhibition reaches its midpoint – is 45.4 µM in [3] and 6 µM in [4]. This compound came in with a Ki in assay [5] of 0.00012 µM.

Consider `CC(O)(CCN1CCC(Cc2ccccc2)CC1)c1ccc2ccccc2c1` (stereo in doubt; 1b), for which the figures for the Ki in [1] and in assay [2] were 0.011 µM and 0.079 µM, respectively.

In assay [6], `C[C@@H]1CN(CCCn2c3ccccc3c3ccccc32)C[C@H](C)N1` [RIMCAZOLE] returned a Ki of 0.302 µM.

Consider `COc1ccc(C)cc1NC(=O)OC1CC2CCCC(C1)N2CCCCCCCCCCN` (stereo not given), for which the Ki in assay [7] is 0.133 µM; in [8], 0.019 µM.

As for `CC(O)(CCN1CCC(Cc2ccccc2)CC1)c1ccc2cc(O)ccc2c1` (stereo in doubt; 9a), the Ki in assay [1] came to 0.07 µM; in [2] it was 0.068 µM.

As for `CC(CCN1CCC(Cc2ccccc2)CC1)c1ccc2ccccc2c1` (single isomer, unassigned; (-)), the Ki in assay [1] turned out to be 0.0069 µM; in [2], 0.098 µM.

`COc1ccc(C)cc1NC(=O)OC1CC2CCCC(C1)N2CCCCCCN` (stereo not given): the IC50 in assay [9], in [10], in assay [11], in assay [12], in assay [13] and in assay [14] was at most 100 µM each time.

Turning to `CC(CCN1CCC(Cc2ccccc2)CC1)c1ccccc1` (stereo in doubt; 6b), the Ki in [1] came to 0.003 µM; in [2], 0.0079 µM.

As to `CC(CCN1CCC(Cc2ccccc2)CC1)c1ccccc1` (single isomer, unassigned; (+)), the Ki in assay [1] was 0.0029 µM; in assay [2] it was 0.0089 µM.

For the compound `CC(O)(CCN1CCC(Cc2ccccc2)CC1)c1ccccc1` (racemic), the results for the Ki in [1] and in assay [2] were 0.0098 µM and 0.057 µM, respectively.

For the compound `C/C(=C\CN1CCC(Cc2ccccc2)CC1)c1ccccc1`, the Ki in [1] came out at 0.0007 µM; in [2] it was 0.047 µM.

`CC(O)(CCN1CCC(Cc2ccccc2)CC1)c1ccc2ccccc2c1` (single isomer, unassigned; (+)): the Ki in [1] amounted to 0.01 µM; in assay [2], 0.081 µM.

As to `CC(O)(CCN1CCC(Cc2ccccc2)CC1)c1ccccc1` (stereo in doubt; 2a), the values for the Ki in [1] and in assay [2] were 0.027 µM and 0.339 µM, respectively.

Regarding `C/C(=C\CN1CCC(Cc2ccccc2)CC1)c1ccc2cc(O)ccc2c1`, the results for the Ki in assay [1] and in [2] were 0.0096 µM and 0.305 µM, respectively.

Consider `CC(CCN1CCC(Cc2ccccc2)CC1)c1ccc2cc(O)ccc2c1` (single isomer, unassigned; (-)), for which the Ki in assay [1] was determined as 0.013 µM; in assay [2], 0.105 µM.

For `CC(O)(CCN1CCC(Cc2ccccc2)CC1)c1ccc2cc(O)ccc2c1` (racemic), the figures for the Ki in assay [1] and in [2] were 0.027 µM and 0.118 µM, respectively.

With `CC(CCN1CCC(Cc2ccccc2)CC1)c1ccc2cc(O)ccc2c1` (single isomer, unassigned; (+)), the values for the Ki in assay [1] and in [2] were 0.035 µM and 0.582 µM, respectively.

In assay [15], `O[C@@H](CN1C2CCC1CC(c1ccccc1)C2)c1cccc(Br)c1` (stereo not given in full) had an inhibition constant (Ki) of 0.0123 µM. Moreover, the IC50 in assay [9], in assay [10], in [11], in assay [12], in [13] and in assay [14] was at most 100 µM throughout.

Consider `CC(CCN1CCC(Cc2ccccc2)CC1)c1ccc2ccccc2c1` (racemic), for which the Ki in assay [1] was determined as 0.0056 µM; in assay [2] it was 0.144 µM.

Consider `COc1ccc(C)cc1NC(=O)OC1CC2CCCC(C1)N2Cc1ccc(N(C)C)cc1` (stereo not given), for which the IC50 in assay [9], in assay [10], in assay [11], in assay [12], in assay [13] and in assay [14] was at most 100 µM in each case.

As for `CC(O)(CCN1CCC(Cc2ccccc2)CC1)c1ccccc1` (stereo in doubt; 2b), the Ki is 0.04 µM in assay [1] and 0.24 µM in [2].

Take `CC(CCN1CCC(Cc2ccccc2)CC1)c1ccccc1` (racemic): the Ki in [1] came to 0.0021 µM; in assay [2], 0.0065 µM.

Turning to `CC(CCN1CCC(Cc2ccccc2)CC1)c1ccc2cc(O)ccc2c1` (stereo in doubt; 12), the Ki in assay [1] was 0.059 µM; in assay [2], 0.314 µM.

As for `CC(O)(CCN1CCC(Cc2ccccc2)CC1)c1ccc2ccccc2c1` (racemic), the results for the Ki in [1] and in assay [2] were 0.0069 µM and 0.0625 µM, respectively.

Take `CC(O)(CCN1CCC(Cc2ccccc2)CC1)c1ccc2cc(O)ccc2c1` (single isomer, unassigned; (-)): the Ki in [1] was found to be 0.062 µM; in [2] it was 0.905 µM.
